Measured values: ChEMBL document CHEMBL3784976 (J Med Chem, 2016)

Tests used:
[1] = Apparent intrinsic clearance in rat liver microsomes; format: ADME; settings: read-out: CLH(app)
[2] = molecular target: T1, Transient receptor potential cation channel subfamily A member 1 (Rattus norvegicus, UniProt Q6RI86); experiment: Antagonist activity at rat TRPA1 expressed in tetracycline-inducible T-REx expression system transfected CHO cells assessed as inhibition of AITC-induced Ca2+ influx preincubated for 2 mins followed by AITC addition measured for 2 mins by Fluo-4 dye based FLIPR assay; format: cell-based
[3] = Apparent intrinsic clearance in human liver microsomes; format: ADME; settings: read-out: CLH(app)
[4] = molecular target: T2, Transient receptor potential cation channel subfamily A member 1 (Homo sapiens, UniProt O75762); experiment: Antagonist activity at human TRPA1 expressed in tetracycline-inducible T-REx expression system transfected CHO cells assessed as inhibition of AITC-induced Ca2+ influx preincubated for 2 mins followed by AITC addition measured for 2 mins by Fluo-4 dye based FLIPR assay; format: cell-based
[5] = Fraction unbound in rat plasma; format: ADME, cell-free
Rattus norvegicus [6] = experiment: fCmax in rat at 10 mg/kg, po; format: ADME, organism-based; settings: in vivo
Method in brief: (§1)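 Rats dosed orally at 30 mg/kg, or 10 mg/kg for one analogue, in 1% Tween 80/2% HPMC/97% water with methanesulfonic acid, pH 2.2.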

[7] = Tmax in rat at 10 mg/kg, po; format: ADME, organism-based; settings: in vivo; method in brief: as §1
[8] = molecular target: T2, Transient receptor potential cation channel subfamily A member 1; experiment: Antagonist activity at human TRPA1 expressed in tetracycline-inducible T-REx expression system transfected CHO cells assessed as inhibition of AITC-induced 45Ca2+ uptake preincubated for 1 min followed by AITC addition measured after 12 mins; format: cell-based
[9] = molecular target: T2, Transient receptor potential cation channel subfamily A member 1; experiment: Agonist activity at human TRPA1 expressed in tetracycline-inducible T-REx expression system transfected CHO cells by 45Ca2+ uptake assay; format: cell-based
[10] = Cmax in rat at 10 mg/kg, po; format: ADME, organism-based; design: dose 10 mg/kg, route oral; settings: in vivo
Method in brief: (§2)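 Rat oral PK at 30 mg/kg (10 mg/kg for one analogue) in 1% Tween 80/2% HPMC/97% water with methanesulfonic acid, pH 2.2.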

[11] = molecular target: T1, Transient receptor potential cation channel subfamily A member 1; experiment: Antagonist activity at rat TRPA1 expressed in tetracycline-inducible T-REx expression system transfected CHO cells assessed as inhibition of AITC-induced 45Ca2+ uptake preincubated for 1 min followed by AITC addition measured after 12 mins; format: cell-based
[12] = Ratio of fCmax in rat at 10 mg/kg, po to IC50 for rat TRPA1 expressed in tetracycline-inducible T-REx expression system transfected CHO cells by 45Ca2+ uptake assay
Method in brief: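 Rat oral PK dosed at 10 mg/kg in 1% Tween 80/2% HPMC/97% water/methanesulfonic acid pH 2.2. Unbound Cmax divided by rat TRPA1 45Ca2+ IC50.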

[13] = Half life in rat at 10 mg/kg, po; format: ADME, organism-based; settings: in vivo; method in brief: as §1
[14] = AUC (infinity) in rat at 10 mg/kg, po; format: ADME, organism-based; design: dose 10 mg/kg, time infinity, route oral; settings: in vivo; method in brief: as §2
[15] = molecular target: T1, Transient receptor potential cation channel subfamily A member 1; experiment: Agonist activity at rat TRPA1 expressed in tetracycline-inducible T-REx expression system transfected CHO cells by 45Ca2+ uptake assay; format: cell-based
Rattus norvegicus [16] = experiment: fCmax in rat at 30 mg/kg, po; format: ADME, organism-based; settings: in vivo; method in brief: as §1
[17] = Oral bioavailability in rat at 30 mg/kg; format: ADME, organism-based; settings: in vivo; method in brief: as §1
[18] = Clearance in rat at 0.5 mg/kg, iv as single dose; format: ADME, organism-based; settings: in vivo
[19] = Half life in rat at 30 mg/kg, po; format: ADME, organism-based; settings: in vivo; method in brief: as §1
[20] = AUC (infinity) in rat at 30 mg/kg, po; format: ADME, organism-based; design: dose 30 mg/kg, time infinity, route oral; settings: in vivo; method in brief: as §2
[21] = Cmax in rat at 30 mg/kg, po; format: ADME, organism-based; design: dose 30 mg/kg, route oral; settings: in vivo; method in brief: as §2
[22] = Half life in rat at 0.5 mg/kg, iv administered as single dose; format: ADME, organism-based; settings: in vivo
Method in brief: (§3)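 Single intravenous dose of 0.5 mg/kg given to rats, formulated in 100% DMSO.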

[23] = Volume of distribution at steady state in rat at 0.5 mg/kg, iv as single dose; format: ADME, organism-based; settings: in vivo, read-out: Vdss; method in brief: as §3
[24] = Ratio of fCmax in rat at 30 mg/kg, po to IC50 for rat TRPA1 expressed in tetracycline-inducible T-REx expression system transfected CHO cells by 45Ca2+ uptake assay
Rattus norvegicus [25] = experiment: Unbound clearance in rat at 0.5 mg/kg, iv as single dose; format: ADME, organism-based; settings: in vivo; method in brief: as §3
[26] = Tmax in rat at 30 mg/kg, po; format: ADME, organism-based; settings: in vivo; method in brief: as §1
Liver microsome [27] = experiment: Drug metabolism in human liver microsomes assessed as 3-((3-(2-(4-Chlorophenyl)-2-hydroxyethyl)-1,2,4-oxadiazol-5-yl)-methyl)pyrido[2,3-d]pyrimidin-4(3H)-one formation; format: ADME
Liver microsome [28] = experiment: Drug metabolism in rat liver microsomes assessed as 3-((3-(2-(4-Chlorophenyl)-2-hydroxyethyl)-1,2,4-oxadiazol-5-yl)-methyl)pyrido[2,3-d]pyrimidin-4(3H)-one formation; format: ADME
[29] = molecular target: T2, Transient receptor potential cation channel subfamily A member 1; experiment: Agonist activity at human TRPA1 expressed in tetracycline-inducible T-REx expression system transfected CHO cells assessed as increase in Ca2+ influx measured for 2 mins by Fluo-4 dye based FLIPR assay; format: cell-based
Method in brief: (§4)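 FLIPR Tetra Ca2+ flux with Fluo-4 NW dye plus probenecid. Cells were seeded 24 h ahead in medium with […]. Dye loading ran 30 min at 37 °C, then 30 min at RT. Compound was added and agonist signal read for 2 min. Data were expressed as POC of DMSO (low) vs saturating AITC (high: 15 μM human, 200 μM rat) and fitted to a four-parameter equation.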

[30] = molecular target: Transient receptor potential cation channel subfamily V member 1 (Homo sapiens, UniProt Q8NER1); experiment: Antagonist activity at human TRPV1 expressed in CHO cells assessed as inhibition of capsaicin-induced Ca2+ influx preincubated for 2.5 mins followed by capsaicin addition measured for 1 min by luminescence assay; format: cell-based
[31] = molecular target: T1, Transient receptor potential cation channel subfamily A member 1; experiment: Agonist activity at rat TRPA1 expressed in tetracycline-inducible T-REx expression system transfected CHO cells assessed as increase in Ca2+ influx measured for 2 mins by Fluo-4 dye based FLIPR assay; format: cell-based; method in brief: as §4
[32] = molecular target: Transient receptor potential cation channel subfamily V member 3 (Rattus norvegicus); experiment: Antagonist activity at rat TRPV3 expressed in tetracycline-inducible T-REx expression system transfected CHO cells assessed as inhibition of […]-induced Ca2+ influx preincubated for 1 min followed by […] addition measured for 1 min by luminescence assay

T1 sequence (Q6RI86 whole entry): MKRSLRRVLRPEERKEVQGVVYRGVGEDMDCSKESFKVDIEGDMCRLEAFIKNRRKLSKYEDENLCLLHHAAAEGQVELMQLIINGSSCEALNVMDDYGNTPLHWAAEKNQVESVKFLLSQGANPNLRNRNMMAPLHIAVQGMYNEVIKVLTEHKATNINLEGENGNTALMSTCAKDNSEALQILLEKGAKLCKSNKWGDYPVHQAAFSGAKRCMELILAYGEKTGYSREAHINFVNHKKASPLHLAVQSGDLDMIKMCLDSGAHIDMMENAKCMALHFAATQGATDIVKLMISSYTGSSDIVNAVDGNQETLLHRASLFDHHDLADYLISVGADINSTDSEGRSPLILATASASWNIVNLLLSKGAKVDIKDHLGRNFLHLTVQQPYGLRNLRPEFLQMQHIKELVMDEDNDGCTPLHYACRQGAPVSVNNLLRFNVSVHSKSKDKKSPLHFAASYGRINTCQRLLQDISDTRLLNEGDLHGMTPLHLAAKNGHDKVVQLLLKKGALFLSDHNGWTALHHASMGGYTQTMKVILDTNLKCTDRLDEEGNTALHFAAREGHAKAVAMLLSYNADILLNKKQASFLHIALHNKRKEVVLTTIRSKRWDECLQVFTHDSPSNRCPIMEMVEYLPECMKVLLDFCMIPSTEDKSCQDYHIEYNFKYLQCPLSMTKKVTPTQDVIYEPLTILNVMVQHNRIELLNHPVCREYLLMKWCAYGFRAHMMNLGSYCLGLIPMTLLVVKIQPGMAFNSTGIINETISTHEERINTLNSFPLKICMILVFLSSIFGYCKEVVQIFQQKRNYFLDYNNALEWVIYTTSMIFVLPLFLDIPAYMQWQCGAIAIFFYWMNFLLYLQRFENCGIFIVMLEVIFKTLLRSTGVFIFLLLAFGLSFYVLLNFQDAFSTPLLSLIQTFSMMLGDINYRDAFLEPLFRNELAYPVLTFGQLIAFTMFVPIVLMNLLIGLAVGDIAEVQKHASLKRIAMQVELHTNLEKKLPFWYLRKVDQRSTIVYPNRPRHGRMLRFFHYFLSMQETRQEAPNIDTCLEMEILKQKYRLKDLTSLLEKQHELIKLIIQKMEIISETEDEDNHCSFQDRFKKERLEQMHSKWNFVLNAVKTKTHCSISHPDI
T2 sequence (O75762 whole entry): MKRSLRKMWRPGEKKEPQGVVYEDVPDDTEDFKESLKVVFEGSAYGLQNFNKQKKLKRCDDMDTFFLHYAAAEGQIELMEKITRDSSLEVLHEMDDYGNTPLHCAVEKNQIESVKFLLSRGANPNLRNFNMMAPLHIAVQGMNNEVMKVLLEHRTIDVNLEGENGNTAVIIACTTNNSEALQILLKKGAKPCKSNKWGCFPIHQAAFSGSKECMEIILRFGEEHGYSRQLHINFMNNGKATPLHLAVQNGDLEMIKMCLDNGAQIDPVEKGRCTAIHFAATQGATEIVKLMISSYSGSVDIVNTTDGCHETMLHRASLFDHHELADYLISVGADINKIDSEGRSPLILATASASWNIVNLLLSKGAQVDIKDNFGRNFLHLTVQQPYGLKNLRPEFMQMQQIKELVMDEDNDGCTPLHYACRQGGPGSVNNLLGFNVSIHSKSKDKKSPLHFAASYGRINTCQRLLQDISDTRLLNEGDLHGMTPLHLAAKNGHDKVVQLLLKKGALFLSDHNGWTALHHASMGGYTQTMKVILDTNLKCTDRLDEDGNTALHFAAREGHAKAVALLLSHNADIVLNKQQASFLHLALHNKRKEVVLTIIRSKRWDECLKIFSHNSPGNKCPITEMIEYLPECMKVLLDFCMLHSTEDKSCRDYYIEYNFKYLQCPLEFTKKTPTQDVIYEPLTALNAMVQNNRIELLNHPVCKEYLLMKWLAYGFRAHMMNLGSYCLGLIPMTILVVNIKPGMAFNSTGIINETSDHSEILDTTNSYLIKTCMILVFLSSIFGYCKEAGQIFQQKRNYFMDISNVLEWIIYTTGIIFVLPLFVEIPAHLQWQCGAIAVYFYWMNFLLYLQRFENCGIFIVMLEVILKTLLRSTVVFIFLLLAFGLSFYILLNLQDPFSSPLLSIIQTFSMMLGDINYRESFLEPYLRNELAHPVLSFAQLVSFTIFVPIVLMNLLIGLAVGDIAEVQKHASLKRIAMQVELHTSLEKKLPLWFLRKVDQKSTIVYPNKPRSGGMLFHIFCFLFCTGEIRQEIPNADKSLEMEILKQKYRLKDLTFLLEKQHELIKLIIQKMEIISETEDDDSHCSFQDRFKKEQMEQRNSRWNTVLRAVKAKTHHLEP
Transient receptor potential cation channel subfamily V member 1, sequence (Q8NER1 whole entry): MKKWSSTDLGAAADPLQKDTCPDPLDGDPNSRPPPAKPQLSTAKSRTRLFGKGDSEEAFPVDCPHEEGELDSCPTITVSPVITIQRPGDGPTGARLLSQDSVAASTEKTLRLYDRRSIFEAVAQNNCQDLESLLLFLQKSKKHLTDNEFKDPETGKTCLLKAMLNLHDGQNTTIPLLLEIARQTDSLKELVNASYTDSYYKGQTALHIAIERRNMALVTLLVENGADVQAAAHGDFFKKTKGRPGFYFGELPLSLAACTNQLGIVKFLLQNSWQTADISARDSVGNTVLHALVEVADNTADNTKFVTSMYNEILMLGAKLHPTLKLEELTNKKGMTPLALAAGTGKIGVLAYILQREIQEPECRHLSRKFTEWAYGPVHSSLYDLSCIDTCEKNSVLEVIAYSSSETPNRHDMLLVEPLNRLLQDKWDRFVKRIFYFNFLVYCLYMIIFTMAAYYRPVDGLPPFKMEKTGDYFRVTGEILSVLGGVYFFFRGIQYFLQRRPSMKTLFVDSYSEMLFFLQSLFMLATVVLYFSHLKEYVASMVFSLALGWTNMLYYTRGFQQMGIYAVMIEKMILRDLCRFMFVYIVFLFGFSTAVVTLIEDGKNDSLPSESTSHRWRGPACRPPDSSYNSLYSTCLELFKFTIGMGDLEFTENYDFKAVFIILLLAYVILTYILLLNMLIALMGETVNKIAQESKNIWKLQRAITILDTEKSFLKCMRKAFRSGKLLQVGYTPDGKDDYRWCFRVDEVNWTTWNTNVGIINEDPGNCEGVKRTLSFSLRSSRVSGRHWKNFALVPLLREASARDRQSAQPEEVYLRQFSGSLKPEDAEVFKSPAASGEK

Row | SMILES | microsomal CLint [1] | IC50 [2] | microsomal CLint [3] | IC50 [4] | other results
1 | Cc1cccc2ncn(CC(=O)NCCc3ccc(Cl)cc3)c(=O)c12 | 736 µL/min/mg | 112 nM | 301 µL/min/mg | 70 nM | –
2 | COc1ccc(CCNC(=O)Cn2cnc3c(C)cccc3c2=O)cc1 | – | 1370 nM | – | – | –
3 | O=C(Cn1cnc2ccccc2c1=O)NCCc1ccc(Cl)cc1 | 104 µL/min/mg | – | 31 µL/min/mg | > 16700 nM | –
4 | COc1cccc2c(=O)n(CC(=O)NCCc3ccc(Cl)cc3)cnc12 | 455 µL/min/mg | 2150 nM | 34 µL/min/mg | 1460 nM | –
5 | COc1ccccc1CCNC(=O)Cn1cnc2c(C)cccc2c1=O | – | > 16700 nM | – | > 16700 nM | –
6 | O=C(Cn1cnc2c(F)cccc2c1=O)NCCc1ccc(Cl)cc1 | 186 µL/min/mg | 791 nM | 40 µL/min/mg | 1330 nM | –
7 | O=c1c2cccnc2ncn1Cc1nc(CC(F)c2ccc(Cl)cc2)no1 (racemic) | 94 µL/min/mg | 31 nM | 56 µL/min/mg | 41 nM | –
8 | C/C(=C\c1noc(Cn2cnc3ncn(C)c3c2=O)n1)c1ccc(Cl)cc1 | < 14 µL/min/mg | 75 nM | < 14 µL/min/mg | 71 nM | fraction unbound [5]: 0.033; fCmax (Rattus norvegicus [6]): 0.2 µM; Tmax [7]: 2 h; IC50 [8]: 63 nM; EC50 [9]: > 40000 nM; Cmax [10]: 6.5 µM; IC50 [11]: 55 nM; Ratio [12]: 4; half-life [13]: 10 h; AUC(0-inf) [14]: 117 µM·h; EC50 [15]: > 40000 nM
9 | O=c1c2cccnc2ncn1Cc1noc(CCc2ccc(Cl)cc2)n1 | 122 µL/min/mg | 89 nM | 35 µL/min/mg | 156 nM | fCmax (Rattus norvegicus [16]): 1 µM; bioavailability [17]: 52%; fraction unbound [5]: 0.093; clearance [18]: 36.7 mL/min/kg; half-life [19]: 4 h; AUC(0-inf) [20]: 19.2 µM·h; Cmax [21]: 10.3 µM; half-life [22]: 0.4 h; Vd [23]: 1 L/kg; IC50 [8]: 1580 nM; Ratio [24]: 3; CL free (Rattus norvegicus [25]): 400 mL/min/kg; EC50 [9]: > 40000 nM; IC50 [11]: 411 nM; Tmax [26]: 0.5 h; EC50 [15]: > 40000 nM
10 | Cc1ccc2c(=O)n(CC(=O)NCCc3ccc(Cl)cc3)cnc2c1 | 829 µL/min/mg | > 16700 nM | 144 µL/min/mg | > 4200 nM | –
11 | Cc1cccc2c(=O)n(CC(=O)NCCc3ccccc3)cnc12 | – | – | – | > 8330 nM | –
12 | Cc1ccnc2ncn(Cc3nc(CCc4ccc(Cl)cc4)no3)c(=O)c12 | > 399 µL/min/mg | 35 nM | 340 µL/min/mg | 16 nM | –
13 | O=c1c2cccnc2ncn1Cc1nc(CCc2ccc(Cl)cc2)no1 | 131 µL/min/mg | 21 nM | 32 µL/min/mg | 41 nM | fraction unbound [5]: 0.144; clearance [18]: 98.3 mL/min/kg; Drug metabolism (Liver microsome [27]): metabolite_detected; half-life [22]: 0.3 h; Vd [23]: 2 L/kg; IC50 [8]: 376 nM; EC50 [9]: > 40000 nM; IC50 [11]: 120 nM; Drug metabolism (Liver microsome [28]): metabolite_detected; EC50 [15]: > 40000 nM
14 | C/C(=C\c1nc(Cn2cnc3ncn(C)c3c2=O)no1)c1ccc(Cl)cc1 | < 14 µL/min/mg | 274 nM | 76 µL/min/mg | 165 nM | –
15 | Cc1ccc2ncn(CC(=O)NCCc3ccc(Cl)cc3)c(=O)c2c1 | – | 287 nM | – | 265 nM | –
16 | N#Cc1cccc2c(=O)n(CC(=O)NCCc3ccc(Cl)cc3)cnc12 | 297 µL/min/mg | 56 nM | 49 µL/min/mg | 201 nM | –
17 | O=C(Cn1cnc2c(C(F)(F)F)cccc2c1=O)NCCc1ccc(Cl)cc1 | > 399 µL/min/mg | 306 nM | 397 µL/min/mg | 286 nM | –
18 | Cn1cnc2ncn(Cc3noc(CCc4ccc(Cl)cc4)n3)c(=O)c21 | 44 µL/min/mg | 136 nM | 19 µL/min/mg | 211 nM | –
19 | O=C(Cn1cnc2ncccc2c1=O)NCCc1ccc(Cl)cc1 | 18 µL/min/mg | 1170 nM | < 14 µL/min/mg | 1180 nM | –
20 | COc1cccc(CCNC(=O)Cn2cnc3c(C)cccc3c2=O)c1 | – | > 16700 nM | – | > 16700 nM | –
21 | O=C(Cn1cnc2cnccc2c1=O)NCCc1ccc(Cl)cc1 | 179 µL/min/mg | 1080 nM | 14 µL/min/mg | 1710 nM | –
22 | C/C(=C\c1nc(Cn2cnc3ncccc3c2=O)no1)c1ccc(Cl)cc1 | – | – | – | – | fCmax (Rattus norvegicus [16]): 0.1 µM; bioavailability [17]: 32%; fraction unbound [5]: 0.012; half-life [19]: 5.1 h; AUC(0-inf) [20]: 94.9 µM·h; Cmax [21]: 8 µM; half-life [22]: 4.2 h; Vd [23]: 1.4 L/kg; Tmax [26]: 2.7 h
23 | Cc1cccc2c(=O)n(CC(=O)NCCc3ccc(OC(F)F)cc3)cnc12 | > 399 µL/min/mg | 142 nM | 194 µL/min/mg | 685 nM | EC50 [29]: > 25000 nM; IC50 [30]: > 20000 nM; IC50 [8]: 6270 nM; EC50 [9]: > 47000 nM; IC50 [11]: 2620 nM; EC50 [31]: > 25000 nM; IC50 [32]: > 20000 nM; EC50 [15]: > 47000 nM
24 | Cc1cccc2c(=O)n(CC(=O)NCCc3ccc(Cl)cc3)cnc12 | 706 µL/min/mg | 358 nM | 224 µL/min/mg | 802 nM | –
